Test results: ChEMBL document CHEMBL3091313, “Amino acids derived benzoxazepines: design, synthesis and antitumor activity” (Bioorg Med Chem Lett, 2013)

Legend:
MDA-MB-231 [1] = assay: Antiproliferative activity against human MDA-MB-231 cells after 24 hrs by MTT assay; format: functional, cell-based; conditions: MDA-MB-231, 24 h
Procedure, shortened: (§1)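 MCF-7 (ER+ve) and MDA-MB-231 (ER-ve) breast cancer cells were exposed to compound or vehicle. Viability was read by MTT and expressed as % cell death versus vehicle, with 4-hydroxytamoxifen as positive control. IC50 came from three independent experiments, each in triplicate.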

MCF7 [2] = assay: Antiproliferative activity against human MCF7 cells after 24 hrs by MTT assay; format: functional, cell-based; conditions: MCF7, 24 h; procedure, shortened: as §1
MCF7 [3] = assay: Antiproliferative activity against human MCF7 cells after 72 hrs by MTT assay; format: functional, cell-based; conditions: MCF7, 72 h; procedure, shortened: as §1
HEK293 = assay: Cytotoxicity against HEK293 cells after 24 hrs by MTT assay; format: cell-based; conditions: Homo sapiens, HEK293, 72 h; in the assay text read “after 72 hrs” for “after 24 hrs”
[4] = Safety index, ratio of IC50 for HEK293 cells to IC50 for human MCF7 cells; format: toxicity, cell-based; conditions: HEK293 cells versus MCF7 cells, read-out: Ratio IC50
Procedure, shortened: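 Cell death was assessed by MTT assay after 72 h exposure. The ratio was calculated as the HEK-293 IC50 divided by the MCF-7 EC50.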

MCF7 [5] = assay: Antiproliferative activity against human MCF7 cells after 48 hrs by MTT assay; format: functional, cell-based; conditions: MCF7, 48 h; procedure, shortened: as §1
MDA-MB-231 [6] = assay: Antiproliferative activity against human MDA-MB-231 cells after 48 hrs by MTT assay; format: functional, cell-based; conditions: MDA-MB-231, 48 h; procedure, shortened: as §1
MDA-MB-231 [7] = assay: Antiproliferative activity against human MDA-MB-231 cells after 72 hrs by MTT assay; format: functional, cell-based; conditions: MDA-MB-231, 72 h; procedure, shortened: as §1

SMILES	IC50 (MDA-MB-231 [1]) [µM]	IC50 (MCF7 [2]) [µM]	also measured
COc1ccc(C[C@H]2COc3ccccc3CN2Cc2ccc(OCCN3CCCCCC3)cc2)cc1	> 20	> 20	–
CCN(CC)CCOc1ccc(CN2Cc3ccccc3OC[C@@H]2Cc2ccc(OC)cc2)cc1	18.6	14.5	–
Cc1ccc(S(=O)(=O)N2Cc3ccccc3OCC2Cc2ccc(O)cc2)cc1 (stereo not drawn)	–	–	IC50 (MCF7 [3]): 10 µM; IC50 (HEK293): 30 µM; selectivity ratio [4]: 3
COc1ccc(C[C@H]2COc3ccccc3CN2)cc1	> 20	> 20	–
Cc1ccc(S(=O)(=O)N2Cc3ccccc3OC[C@@H]2Cc2ccc(OCCN3CCCCC3)cc2)cc1	10.2	9.62	IC50 (MCF7 [3]): 3.23 µM; IC50 (MCF7 [5]): 4.31 µM; IC50 (MDA-MB-231 [6]): 5.12 µM; IC50 (MDA-MB-231 [7]): 4.2 µM
COc1ccc(C[C@H]2COc3ccccc3CN2Cc2ccc(OCCN(C)C)cc2)cc1	> 20	> 20	–
COc1cccc2c1OC[C@H](Cc1ccc(OCCN3CCCC3)cc1)N(S(=O)(=O)c1ccc(C)cc1)C2	> 20	> 20	–
CCC(=C(c1ccc(O)cc1)c1ccc(OCCN(C)C)cc1)c1ccccc1	10.4	7.2	–
CCN(CC)CCOc1ccc(C[C@H]2COc3c(cccc3OC)CN2S(=O)(=O)c2ccc(C)cc2)cc1	> 20	> 20	–
COc1ccc(C[C@H]2COc3ccccc3CN2Cc2ccc(O)cc2)cc1	13.2	10.3	–
COc1ccc2c(c1)CN(S(=O)(=O)c1ccc(C)cc1)[C@@H](CC(C)C)CO2	> 20	> 20	–
COc1ccc2c(c1)OC[C@H](Cc1ccc(O)cc1)N(S(=O)(=O)c1ccc(C)cc1)C2	> 20	> 20	–
COc1ccc(C[C@H]2COc3ccccc3CN2C(=O)OC(C)(C)C)cc1	> 20	> 20	–

Further lines, with some results ahead:

IC50 (MDA-MB-231 [1]) [µM]	IC50 (MCF7 [2]) [µM]	SMILES	also measured
> 20	> 20	COc1ccc(C[C@H]2COc3ccccc3CN2Cc2ccc(OCCN3CCCCC3)cc2)cc1	–
> 20	> 20	COc1cccc2c1OC[C@H](Cc1ccc(OCCN3CCCCCC3)cc1)N(S(=O)(=O)c1ccc(C)cc1)C2	–
> 20	> 20	COc1ccc2c(c1)CN(S(=O)(=O)c1ccc(C)cc1)[C@@H](Cc1c[nH]c3ccccc13)CO2	–
> 20	> 20	COc1cccc2c1OC[C@H](Cc1ccc(OCCN(C)C)cc1)N(S(=O)(=O)c1ccc(C)cc1)C2	–
> 20	> 20	COc1cccc2c1OC[C@H](Cc1ccc(OCCN3CCOCC3)cc1)N(S(=O)(=O)c1ccc(C)cc1)C2	–
15.7	12.5	COc1ccc(C[C@H]2COc3ccccc3CN2Cc2ccc(OCCN3CCCC3)cc2)cc1	–
